Data published in ChEMBL document CHEMBL1127316, “Piperidinyltetralin sigma ligands” (J Med Chem, 1994).

Assays:
[1] = tested on: Mus musculus; assay: Inhibition of mescaline effects in mice following p.o. administration.; format: functional; conditions: po
Method in brief: (§1)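 In mice, antagonism of mescaline-induced effects was tested after oral administration. Potency is an ED50 in mg/kg, calculated as free base weight.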

[2] = tested on: Mus musculus; assay: Antimescaline activity in the mouse (administered po); format: functional; method in brief: as §1
[3] = tested on: Mus musculus; assay: Ability to block the aggressive behavior caused by prolonged isolation in mouse (administered po); format: functional
Method in brief: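 Mice were made aggressive by prolonged isolation. The compound was given orally, and blockade of the aggressive behavior was scored. ED50 is in mg/kg, expressed as free base weight.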

[4] = tested on: Rattus norvegicus; assay: In vivo antagonism of compound determined by the ability to inhibit 5-HTP-induced head twitch in rat (administered po); format: functional
Method in brief: (§2)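 In rats, head twitches were induced with 5-hydroxytryptophan as an in vivo read-out of 5HT2 antagonism. The compound was dosed po, and inhibition of twitching gave an ED50 (mg/kg, free base weight).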

[5] = tested on: Rattus norvegicus; assay: In vivo activity of 5-HTP-induced head twitch in rat as a measure of 5-HT2 antagonism; format: functional; method in brief: as §2
[6] = species: Mus musculus; assay: Ability to block the aggressive behavior caused by prolonged isolation in mouse; format: functional
Method in brief: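 Mice made aggressive by prolonged isolation; compounds dosed orally (po); blocking of aggressive behaviour scored and ED50 derived in mg/kg, expressed as free base weight; values averaged from three measurements, some single measurements.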

[7] = tested on: Rattus norvegicus; assay: In vivo 5-HT2 antagonism of 5-HTP-induced head twitch in rat; format: functional
Method in brief: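 Rats given 5-hydroxytryptophan (5HTP) to induce head twitches, a read-out of in vivo 5HT2 antagonism; compounds given orally (po); ED50 in mg/kg as free base weight; values averaged from three measurements, some single measurements.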

[8] = target: Sigma non-opioid intracellular receptor 1 (Cavia porcellus) (UniProt Q60492); assay: Binding affinity for sigma receptor of guinea pig whole brain using [3H]-SKF- 100047 radioligand
Chain of Sigma non-opioid intracellular receptor 1 (Cavia porcellus) (Q60492 whole entry, looked up): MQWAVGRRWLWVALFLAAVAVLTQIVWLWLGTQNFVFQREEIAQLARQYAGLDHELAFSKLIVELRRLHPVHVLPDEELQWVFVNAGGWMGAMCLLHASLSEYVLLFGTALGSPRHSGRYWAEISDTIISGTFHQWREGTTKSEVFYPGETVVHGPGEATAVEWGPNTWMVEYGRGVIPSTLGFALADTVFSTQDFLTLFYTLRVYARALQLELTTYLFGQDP

SMILES | ED50 [1] | ED50 [2] | further results
O=C(O)/C=C/C(=O)O.O=C1c2c(F)cc(F)cc2CCC12CCN(CCc1ccccc1)CC2 | > 10 mg/kg | – | –
O=C1c2ccc(F)cc2CCC1C1CCN(Cc2ccccc2)CC1 (configuration not stated) | > 10 mg/kg | – | –
OC1CCc2ccccc2C12CCN(CCc1ccccc1)CC2 (configuration not stated) | > 30 mg/kg | – | –
O=C1c2ccc(Cl)cc2CCC12CCN(CCc1ccccc1)CC2 | 10 mg/kg | – | –
O=C(O)CC(O)C(=O)O.O=C1c2ccccc2CCC12CCN(Cc1ccc(C(F)(F)F)cc1)CC2 | – | > 10 mg/kg | –
O=C(O)CC(O)C(=O)O.O=C1c2ccccc2CCC12CCN(Cc1ccc3ccccc3c1)CC2 | > 10 mg/kg | – | –
Cc1ccc(CN2CCC(C3CCc4ccccc4C3=O)CC2)cc1.O (configuration not stated) | > 10 mg/kg | – | –
CC(C)(C)c1ccc(CN2CCC(C3CCc4ccccc4C3=O)CC2)cc1 (configuration not stated) | – | > 10 mg/kg | –
c1ccc(CN2CCC3(CCCc4ccccc43)CC2)cc1 | – | > 30 mg/kg | ED50 [3]: > 30 mg/kg; ED50 [4]: > 30 mg/kg
COc1ccc2c(c1)CCC(C1CCN(CCc3ccccc3)CC1)C2=O (configuration not stated) | 6.5 mg/kg | – | –
O=C1CCc2ccccc2C12CCN(CCc1ccccc1)CC2 | > 30 mg/kg | – | –
O=C1c2ccc(F)cc2CCC1C1CCN(CCc2ccccc2)CC1 (configuration not stated) | – | 1.9 mg/kg | –
Br.O=C1c2ccccc2CCC1C1CCN(CCc2ccccc2)CC1 (configuration not stated) | – | 6.4 mg/kg | –
Br.CC(C1CC1)N1CCC(C2CCc3ccccc3C2=O)CC1 (configuration not stated) | – | > 30 mg/kg | –
CC(C)(C)c1ccc(CN2CCC3(CCc4ccccc4C3=O)CC2)cc1.Cl | > 10 mg/kg | – | –
COc1ccc(CN2CCC3(CCc4ccccc4C3=O)CC2)cc1.Cl | – | > 10 mg/kg | –

SMILES | ED50 [1] | ED50 [2] | further results
Cl.OC1c2ccccc2CCC12CCN(CCc1ccccc1)CC2 (configuration not stated) | 0.064 mg/kg | – | ED50 [5]: 0.07 mg/kg; ED50 [6]: 10 mg/kg
CN1CCC2(CCc3ccccc3C2=O)CC1.Cl | > 10 mg/kg | – | –
Br.O=C1c2ccccc2CCC1C1CCN(CC2CC2)CC1 (configuration not stated) | > 10 mg/kg | – | –
Br.O=C(CC1CCN(CC2CC2)CC1)c1ccc(F)cc1 | – | 0.35 mg/kg | ED50 [7]: 1.8 mg/kg; ED50 [6]: 1.9 mg/kg; Ki [8]: 10 nM
Cl.O=C1c2cccc(F)c2CCC1C1CCN(CCc2ccccc2)CC1 (configuration not stated) | 6.8 mg/kg | – | –
Cl.O=C1c2ccccc2CCC12CCN(Cc1ccc([N+](=O)[O-])cc1)CC2 | > 10 mg/kg | – | –
Cl.O=C1c2ccccc2CCC1C1CCN(Cc2ccccc2)CC1 (configuration not stated) | 4.5 mg/kg | – | –
Cl.O=C1c2ccc(Cl)cc2CCC1C1CCN(CCc2ccccc2)CC1 (configuration not stated) | 5.4 mg/kg | – | –
Cl.O=C1c2ccccc2CCC12CCN(Cc1ccc(F)cc1)CC2 | – | > 10 mg/kg | –
Cl.O=C1c2ccccc2CCC1C1CCN(Cc2ccc(F)cc2)CC1 (configuration not stated) | – | 10 mg/kg | –
Cl.O=C1c2ccccc2CCC1C1CCN(Cc2ccc(C(F)(F)F)cc2)CC1 (configuration not stated) | – | > 10 mg/kg | –
Cl.O=C(CCCN1CCC2(CCc3ccccc3C2=O)CC1)c1ccc(F)cc1 | 0.65 mg/kg | – | –
Cl.O=C1c2ccccc2CCC12CCN(CC1CCCCC1)CC2 | > 10 mg/kg | – | –
Cl.O=C1c2ccccc2CCC12CCN(CCc1ccccc1)CC2 | 10 mg/kg | – | ED50 [7]: 10 mg/kg; ED50 [6]: 30 mg/kg
Cl.O=C1c2ccccc2CCC12CCN(Cc1ccccc1)CC2 | > 10 mg/kg | – | –
C[C@@H]1CN(CCCn2c3ccccc3c3ccccc32)C[C@H](C)N1 [RIMCAZOLE] | – | 22 mg/kg | ED50 [6]: 48 mg/kg
